Measured values: ChEMBL document CHEMBL5247575 (J Med Chem, 2018)

Tested on: Klebsiella pneumoniae
Assay: Synergistic antibacterial activity against Klebsiella pneumoniae 935/1884 producing KPC-3 assessed as cefepime MIC at 4 ug/ml by broth microdilution method
Type: functional
Settings: dose 4 µg/ml

| SMILES | MIC |
| --- | --- |
| NC(=O)[C@@H]1CC[C@@H]2CN1C(=O)N2OS(=O)(=O)[O-].[Na+] [AVIBACTAM SODIUM] | ≤ 0.12 µg/mL |

Tested on: Bacteria
Assay: Inhibition of bacteria PDC-3 assessed as half life using nitrocefin as substrate
Settings: not given

| SMILES | T1/2 |
| --- | --- |
| NC(=O)[C@@H]1CC[C@@H]2CN1C(=O)N2OS(=O)(=O)[O-].[Na+] [AVIBACTAM SODIUM] | 14.4 min |

Tested on: Pseudomonas aeruginosa
Assay: Synergistic antibacterial activity against Pseudomonas aeruginosa 715 assessed as cefepime MIC at 4 ug/ml by broth microdilution method
Type: functional
Settings: dose 4 µg/ml

| SMILES | MIC |
| --- | --- |
| NC(=O)[C@@H]1CC[C@@H]2CN1C(=O)N2OS(=O)(=O)[O-].[Na+] [AVIBACTAM SODIUM] | 16 µg/mL |

Tested on: Escherichia coli
Assay: Synergistic antibacterial activity against Escherichia coli DH10B transfected with pBC SK (-) KPC-2 assessed as cefepime MIC at 4 ug/ml by broth microdilution method
Type: functional
Settings: dose 4 µg/ml

| SMILES | MIC |
| --- | --- |
| NC(=O)[C@@H]1CC[C@@H]2CN1C(=O)N2OS(=O)(=O)[O-].[Na+] [AVIBACTAM SODIUM] | ≤ 0.12 µg/mL |

Biological target: not listed separately
Assay: Inhibition of bacteria ADC-7 assessed as apparent inhibition constant using nitrocefin as substrate
Settings: not given

| SMILES | Ki |
| --- | --- |
| NC(=O)[C@@H]1CC[C@@H]2CN1C(=O)N2OS(=O)(=O)[O-].[Na+] [AVIBACTAM SODIUM] | 19 µM |

Tested on: Escherichia coli
Assay: Synergistic antibacterial activity against Escherichia coli DH10B transfected with pBC SK (-) KPC-3 assessed as cefepime MIC at 4 ug/ml by broth microdilution method
Type: functional
Settings: dose 4 µg/ml

| SMILES | MIC |
| --- | --- |
| NC(=O)[C@@H]1CC[C@@H]2CN1C(=O)N2OS(=O)(=O)[O-].[Na+] [AVIBACTAM SODIUM] | ≤ 0.12 µg/mL |

Tested on: Klebsiella pneumoniae
Assay: Synergistic antibacterial activity against Klebsiella pneumoniae 901/1860 producing KPC-3 assessed as cefepime MIC at 4 ug/ml by broth microdilution method
Type: functional
Settings: dose 4 µg/ml

| SMILES | MIC |
| --- | --- |
| NC(=O)[C@@H]1CC[C@@H]2CN1C(=O)N2OS(=O)(=O)[O-].[Na+] [AVIBACTAM SODIUM] | ≤ 0.12 µg/mL |

Tested on: Klebsiella pneumoniae
Assay: Antibacterial activity against Klebsiella pneumoniae jefferson 1775 producing OXA-48 by broth microdilution method
Type: functional
Settings: not given

| SMILES | MIC |
| --- | --- |
| NC(=O)[C@@H]1CC[C@@H]2CN1C(=O)N2OS(=O)(=O)[O-].[Na+] [AVIBACTAM SODIUM] | > 16 µg/mL |

Tested on: Acinetobacter baumannii
Assay: Synergistic antibacterial activity against Acinetobacter baumannii PR440 producing OXA-23/24/40 assessed as meropenem MIC at 4 ug/ml by broth microdilution method
Type: functional
Settings: dose 4 µg/ml

| SMILES | MIC |
| --- | --- |
| NC(=O)[C@@H]1CC[C@@H]2CN1C(=O)N2OS(=O)(=O)[O-].[Na+] [AVIBACTAM SODIUM] | > 16 µg/mL |

Tested on: Acinetobacter baumannii
Assay: Synergistic antibacterial activity against Acinetobacter baumannii PR408 producing OXA-24/40 assessed as meropenem MIC at 4 ug/ml by broth microdilution method
Type: functional
Settings: dose 4 µg/ml

| SMILES | MIC |
| --- | --- |
| NC(=O)[C@@H]1CC[C@@H]2CN1C(=O)N2OS(=O)(=O)[O-].[Na+] [AVIBACTAM SODIUM] | > 16 µg/mL |

Tested on: Escherichia coli
Assay: Synergistic antibacterial activity against Escherichia coli DH10B transfected with pBR322-catI-KPC-2 assessed as meropenem MIC at 4 ug/ml by broth microdilution method
Type: functional
Settings: dose 4 µg/ml
Outline: (§1)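 Broth microdilution per CLSI guidelines, using custom frozen panels. […] Each partner drug was also tested alone. MICs were run in triplicate and the modal value is reported.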

| SMILES | MIC |
| --- | --- |
| NC(=O)[C@@H]1CC[C@@H]2CN1C(=O)N2OS(=O)(=O)[O-].[Na+] [AVIBACTAM SODIUM] | ≤ 0.12 µg/mL |

Tested on: Acinetobacter baumannii
Assay: Synergistic antibacterial activity against Acinetobacter baumannii PR448 producing OXA-23 assessed as meropenem MIC at 4 ug/ml by broth microdilution method
Type: functional
Settings: dose 4 µg/ml

| SMILES | MIC |
| --- | --- |
| NC(=O)[C@@H]1CC[C@@H]2CN1C(=O)N2OS(=O)(=O)[O-].[Na+] [AVIBACTAM SODIUM] | > 16 µg/mL |

Tested on: Escherichia coli
Assay: Synergistic antibacterial activity against Escherichia coli DH10B transfected with pBC SK (-) KPC-2 assessed as meropenem MIC at 4 ug/ml by broth microdilution method
Type: functional
Settings: dose 4 µg/ml

| SMILES | MIC |
| --- | --- |
| NC(=O)[C@@H]1CC[C@@H]2CN1C(=O)N2OS(=O)(=O)[O-].[Na+] [AVIBACTAM SODIUM] | ≤ 0.12 µg/mL |

Tested on: Klebsiella pneumoniae
Assay: Synergistic antibacterial activity against Klebsiella pneumoniae CAV 1636 producing OXA-181 assessed as meropenem MIC at 4 ug/ml by broth microdilution method
Type: functional
Settings: dose 4 µg/ml

| SMILES | MIC |
| --- | --- |
| NC(=O)[C@@H]1CC[C@@H]2CN1C(=O)N2OS(=O)(=O)[O-].[Na+] [AVIBACTAM SODIUM] | 1 µg/mL |

Tested on: Pseudomonas aeruginosa
Assay: Synergistic antibacterial activity against Pseudomonas aeruginosa 715 assessed as meropenem MIC at 4 ug/ml by broth microdilution method
Type: functional
Settings: dose 4 µg/ml

| SMILES | MIC |
| --- | --- |
| NC(=O)[C@@H]1CC[C@@H]2CN1C(=O)N2OS(=O)(=O)[O-].[Na+] [AVIBACTAM SODIUM] | 16 µg/mL |

Tested on: Pseudomonas aeruginosa
Assay: Synergistic antibacterial activity against Pseudomonas aeruginosa 795 assessed as meropenem MIC at 4 ug/ml by broth microdilution method
Type: functional
Settings: dose 4 µg/ml

| SMILES | MIC |
| --- | --- |
| NC(=O)[C@@H]1CC[C@@H]2CN1C(=O)N2OS(=O)(=O)[O-].[Na+] [AVIBACTAM SODIUM] | 16 µg/mL |

Tested on: Klebsiella pneumoniae
Assay: Synergistic antibacterial activity against Klebsiella pneumoniae 977/1916 producing KPC-3 assessed as meropenem MIC at 4 ug/ml by broth microdilution method
Type: functional
Settings: dose 4 µg/ml

| SMILES | MIC |
| --- | --- |
| NC(=O)[C@@H]1CC[C@@H]2CN1C(=O)N2OS(=O)(=O)[O-].[Na+] [AVIBACTAM SODIUM] | ≤ 0.12 µg/mL |

Tested on: Klebsiella pneumoniae
Assay: Synergistic antibacterial activity against Klebsiella pneumoniae CAV 1543 producing OXA-48 assessed as meropenem MIC at 4 ug/ml by broth microdilution method
Type: functional
Settings: dose 4 µg/ml

| SMILES | MIC |
| --- | --- |
| NC(=O)[C@@H]1CC[C@@H]2CN1C(=O)N2OS(=O)(=O)[O-].[Na+] [AVIBACTAM SODIUM] | ≤ 0.12 µg/mL |

Tested on: Klebsiella pneumoniae
Assay: Synergistic antibacterial activity against Klebsiella pneumoniae jefferson 1775 producing OXA-48 assessed as meropenem MIC at 4 ug/ml by broth microdilution method
Type: functional
Settings: dose 4 µg/ml

| SMILES | MIC |
| --- | --- |
| NC(=O)[C@@H]1CC[C@@H]2CN1C(=O)N2OS(=O)(=O)[O-].[Na+] [AVIBACTAM SODIUM] | ≤ 0.12 µg/mL |

Tested on: Acinetobacter baumannii
Assay: Synergistic antibacterial activity against Acinetobacter baumannii PR420 producing OXA-23/24/40 assessed as cefepime MIC at 4 ug/ml by broth microdilution method
Type: functional
Settings: dose 4 µg/ml

| SMILES | MIC |
| --- | --- |
| NC(=O)[C@@H]1CC[C@@H]2CN1C(=O)N2OS(=O)(=O)[O-].[Na+] [AVIBACTAM SODIUM] | > 16 µg/mL |

Tested on: Klebsiella pneumoniae
Assay: Synergistic antibacterial activity against Klebsiella pneumoniae 660/1568 producing KPC-3 assessed as meropenem MIC at 4 ug/ml by broth microdilution method
Type: functional
Settings: dose 4 µg/ml
Outline: as §1

| SMILES | MIC |
| --- | --- |
| NC(=O)[C@@H]1CC[C@@H]2CN1C(=O)N2OS(=O)(=O)[O-].[Na+] [AVIBACTAM SODIUM] | ≤ 0.12 µg/mL |
